Compounds with a hit are over-represented: about 1.8% of the library has one in this group of screens.
ATG4B inh – ATG4B protease inhibitors, primary screen, biochemical, fluorescence, uHTS. Cysteine protease ATG4B (Homo sapiens), Q9Y4P1. ATG4B cleavage of LC3-PLA2, NBD-HPC fluorescence, 1 h. inhibition, % at 8.33 µM. 340,000 compounds, 0.51% hits; in the data active = inhibition above about 40%
Target sequence (Q9Y4P1 whole entry, looked up): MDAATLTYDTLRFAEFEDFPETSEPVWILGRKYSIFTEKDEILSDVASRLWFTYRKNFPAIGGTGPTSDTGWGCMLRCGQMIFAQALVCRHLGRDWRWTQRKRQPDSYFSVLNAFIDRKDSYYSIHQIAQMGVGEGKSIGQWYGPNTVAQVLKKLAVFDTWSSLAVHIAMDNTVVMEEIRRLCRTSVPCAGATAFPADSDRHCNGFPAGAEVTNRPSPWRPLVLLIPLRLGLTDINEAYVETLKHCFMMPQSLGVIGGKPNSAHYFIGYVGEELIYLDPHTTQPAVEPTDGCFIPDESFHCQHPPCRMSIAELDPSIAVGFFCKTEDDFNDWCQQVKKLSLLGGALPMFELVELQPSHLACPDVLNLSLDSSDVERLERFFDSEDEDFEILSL
HDAC3 inh – HDAC3 deacetylase inhibitors, primary screen, biochemical, fluorescence, cell-free homogeneous | AID 2718, 2010 | Histone deacetylase 3 (Homo sapiens), O15379 | inhibition, % at 8.3 µM | 320,000 compounds, 0.15% hits | recombinant HDAC3, fluorogenic peptide/trypsin coupled; in the data active = inhibition above about 26%, passing the limit was not always enough
HKDC1 inhibitor – HKDC1 hexokinase inhibitors, primary screen, biochemical, fluorescence, uHTS; Q2TB90; recombinant HKDC1, G6PDH/diaphorase resazurin coupled fluorescence; inhibition, % at 20 µM; 340,000 compounds, 0.16% hits; AID 493160, 2011;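 active = inhibition above about 35% when tested at 20 µM, limit read from the data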
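Test system: HK5 enzyme. Quantity: 5 µg/mL HK5 final. Reagent: glucose and ATP substrates. Schedule: 90 min reaction incubation at room temperature, dark. Technique: resazurin-to-resorufin fluorescence via G6PDH and diaphorase coupling, 525/613 nm. Control set: DMSO wells with and without enzyme mix.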
Bfl-1 A1 inh – caspase 3/7 activation in MEF A1-2A-BIM cells, primary screen, A1 inhibitor project, cell-based, luminescence, HTS | Caspase-Glo 3/7 luminescence, 3 h; percent of clofoctol response, vehicle zero | caspase activation, % (concentration not given with the values) | 330,000 compounds, 0.066% hits;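 active = over half of replicate activation scores above 10%, or exactly half above 10 with the replicate mean above 10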
AI-2 QS mod – Vibrio harveyi AI-2 quorum sensing modulators, primary screen, JMH597 strain, luminescence/OD600 ratio; Vibrio harveyi JMH597 AI-2 luminescence/OD600 ratio, 9 h; stronger effect = lower value; strain lacks LuxN and CqsS sensors; 0 = neutral-control median; activity change, % at 7.5 µM; 300,000 compounds, 0.4% hits; in the data active = activity change below about -75%, passing the limit was not always enough;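 also: luminescence divided by OD600 gain over 9 h not by final OD600 alone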
LANA-H2A inh – blockers of LANA interaction with H2A/H2B – biochemical, FP readout, HTS, primary screen | 320,000 compounds, 0.6% hits | AID 2629, 2010 | Protein LANA1 (Human herpesvirus 8 type P (isolate GK18)), Q9QR71 | cell-free LANA-H2A/H2B peptide, fluorescence polarization | inhibition, % (no concentration beside the values); in the data active = inhibition mostly above about 10%, no sharp cut-off; inactive = mostly below about 6.7%
ATG4B conf – ATG4B protease inhibitors, retest, confirmation, biochemical, fluorescence, single concentration. shares compounds with ATG4B inh. AID 504757, 2011. 320 compounds, 92% hits. ATG4B protease fluorescent substrate cleavage assay. inhibition, % at 8.33 µM; in the data active = inhibition above about 39%
PLA2 ctr – PLA2 enzyme inhibition, counter-screen for ATG4B inhibitor project, biochemical, single concentration, uHTS hits | shares compounds with ATG4B inh | inhibition, % at 8.33 µM | 1,600 compounds, 66% hits | purified PLA2, NBD-C6-HPC fluorescence, 45 min; in the data active = inhibition above about 50%
Target sequence (P04054 whole entry, looked up): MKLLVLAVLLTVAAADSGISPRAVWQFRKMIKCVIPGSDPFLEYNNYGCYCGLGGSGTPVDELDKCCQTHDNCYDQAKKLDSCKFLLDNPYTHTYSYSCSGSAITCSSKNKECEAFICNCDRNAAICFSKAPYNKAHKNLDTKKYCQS
Hits are given with their value.

CCOc1cccc(-c2csc(C3COc4ccccc4O3)n2)c1 (stereo not given) was read as ATG4B inh inactive, HDAC3 inh inactive, HKDC1 inhibitor inactive, Bfl-1 A1 inh inactive, AI-2 QS mod inactive and LANA-H2A inh inactive.
Screening C=CC#CC[N+]1(CC#Cc2ccccc2)CCOCC1 returned ATG4B inh 70, HKDC1 inhibitor inactive, AI-2 QS mod inactive, ATG4B conf 46 and PLA2 ctr inactive.
`O=C1CCCC2=C1C1(CCCCC1)N=C(Nc1nc3ccccc3s1)N2` gave ATG4B inh 55, HDAC3 inh inactive, HKDC1 inhibitor inactive, Bfl-1 A1 inh inactive, AI-2 QS mod inactive, LANA-H2A inh inactive and PLA2 ctr inactive.
Screening Cc1c(Cl)c([N+](=O)[O-])nn1CCCC(=O)Nc1cccc(Cl)c1Cl returned ATG4B inh 60, HDAC3 inh inactive, HKDC1 inhibitor inactive, Bfl-1 A1 inh inactive, AI-2 QS mod inactive, LANA-H2A inh inactive and PLA2 ctr 67.
Screening Cc1nc2ccccc2c(=O)n1Cc1ccco1 returned ATG4B inh inactive, HDAC3 inh inactive, HKDC1 inhibitor inactive, Bfl-1 A1 inh inactive, AI-2 QS mod inactive and LANA-H2A inh inactive.
CC(C)CNS(=O)(=O)c1cc(C(=O)OCC(=O)N2CCOCC2)c(Cl)cc1Cl was read as ATG4B inh inactive, HDAC3 inh inactive, HKDC1 inhibitor inactive, Bfl-1 A1 inh inactive, AI-2 QS mod inactive and LANA-H2A inh inactive.
Screening CNc1oc(-c2ccccc2)nc1C#N returned ATG4B inh inactive, HDAC3 inh inactive, HKDC1 inhibitor inactive, Bfl-1 A1 inh inactive, AI-2 QS mod inactive and LANA-H2A inh inactive.
For CC(C)CNS(=O)(=O)c1ccc(S(=O)(=O)N2CCC3(CC2)OCCO3)cc1 the results were ATG4B inh inactive, HDAC3 inh inactive, HKDC1 inhibitor inactive, Bfl-1 A1 inh inactive, AI-2 QS mod inactive and LANA-H2A inh inactive.
O=C(Nc1cccc(N2C(=O)C=CC2=O)c1)c1cccs1 was read as Bfl-1 A1 inh inactive and AI-2 QS mod inconclusive.
`CC(C)(C)CC(=O)Nc1ccc(S(=O)(=O)N2CCCC2)cc1` gave ATG4B inh inactive, HDAC3 inh inactive, HKDC1 inhibitor inactive, Bfl-1 A1 inh inactive, AI-2 QS mod inactive and LANA-H2A inh inactive.
For O=[N+]([O-])c1ccc(Nc2c3ccccc3nc3ccccc23)cc1 the results were ATG4B inh 58, HKDC1 inhibitor inactive, AI-2 QS mod inactive and PLA2 ctr 60.
`C=CCN1C(=O)c2ccc(C(=O)NCCc3ccc(OC)c(OC)c3)cc2C1=O` gave ATG4B inh inactive, HDAC3 inh inactive, HKDC1 inhibitor inactive, Bfl-1 A1 inh inactive, AI-2 QS mod inactive and LANA-H2A inh inactive.
Screening CC(C)c1ccc(NC2CCCN(C(=O)c3ccco3)C2)cc1 (stereo not given) returned ATG4B inh 54, HDAC3 inh inactive, HKDC1 inhibitor inactive, Bfl-1 A1 inh inactive, AI-2 QS mod inactive, LANA-H2A inh inactive and PLA2 ctr 53.
COc1ccc(CNC(=O)CSc2nc3nc(C)cc(C)n3n2)cc1 was read as ATG4B inh inactive, HDAC3 inh inactive, HKDC1 inhibitor inactive, Bfl-1 A1 inh inconclusive, AI-2 QS mod inactive and LANA-H2A inh inactive.
Screening Cc1c(Cl)cccc1NC(=S)NCCc1ccc(Cl)cc1 returned ATG4B inh 86, HDAC3 inh inactive, HKDC1 inhibitor inactive, Bfl-1 A1 inh inactive, AI-2 QS mod inactive, LANA-H2A inh inactive and PLA2 ctr 89.
Screening Cc1cccc2nc(-c3ccccc3)nc(N3CCC(O)(c4ccc(Cl)cc4)CC3)c12 returned ATG4B inh 41, HKDC1 inhibitor inactive, Bfl-1 A1 inh inactive, AI-2 QS mod inactive and PLA2 ctr inactive.
Screening Cc1noc(C)c1NC(=O)N(C)C[C@H]1Oc2ccc(NC(=O)C3CCCCC3)cc2C(=O)N([C@H](C)CO)C[C@@H]1C returned ATG4B inh inactive, HDAC3 inh inactive, HKDC1 inhibitor inactive, Bfl-1 A1 inh inactive and LANA-H2A inh inactive.
`COc1ccc(/C=C(\NC(=O)c2ccccc2)C(=O)NCCC(=O)O)cc1` gave ATG4B inh inactive, HDAC3 inh inactive, HKDC1 inhibitor inactive, Bfl-1 A1 inh inactive, AI-2 QS mod inactive and LANA-H2A inh inactive.
Screening COc1ccc2c(c1OC)C(=O)OC2Nc1nc(-c2ccc(-c3ccccc3)cc2)cs1 (stereo not given) returned ATG4B inh 64, HDAC3 inh inactive, HKDC1 inhibitor inactive, Bfl-1 A1 inh inactive, AI-2 QS mod inactive, LANA-H2A inh inactive, ATG4B conf 39 and PLA2 ctr inactive.
Nc1nc(SCc2ccccc2[N+](=O)[O-])c2ncn(Cc3ccccc3)c2n1 was read as ATG4B inh 50, HKDC1 inhibitor inactive and PLA2 ctr 58.
Screening N=C1/C(=C\c2ccc(OC(=O)c3ccccc3Cl)cc2)C(=O)N=C2SC(N3CCOCC3)=NN12 returned ATG4B inh 58, HDAC3 inh inactive, HKDC1 inhibitor inactive, Bfl-1 A1 inh inactive, AI-2 QS mod inactive, LANA-H2A inh inactive and PLA2 ctr 52.
For Cc1c(Cl)c([N+](=O)[O-])nn1CCCC(=O)Nc1sc2c(c1C#N)CCC2 the results were ATG4B inh 49, HDAC3 inh inactive, HKDC1 inhibitor inactive, Bfl-1 A1 inh inactive, AI-2 QS mod inactive, LANA-H2A inh inactive and PLA2 ctr 65.
`Cc1c(C)c(C)c(CO/N=C/c2cccs2)c(C)c1C` gave ATG4B inh 60, HDAC3 inh inactive, HKDC1 inhibitor inactive, Bfl-1 A1 inh inactive, AI-2 QS mod inactive, LANA-H2A inh inactive, ATG4B conf 66 and PLA2 ctr inactive.
`COc1cccc(-c2csc(NC3OC(=O)c4c3ccc(OC)c4OC)n2)c1` (stereo not given) gave ATG4B inh inactive, HDAC3 inh inactive, HKDC1 inhibitor inactive, Bfl-1 A1 inh inactive, AI-2 QS mod inactive and LANA-H2A inh inactive.
